According to ChEMBL document CHEMBL1255487, “Preclinical evaluation of the antifolate QN254, 5-chloro- N'6'-(2,5-dimethoxy-benzyl)-quinazoline-2,4,6-triamine, as an antimalarial drug candidate” (Antimicrob Agents Chemother, 2010):
Active and inactive are the calls of the source. The rule behind the calls is not given here.

Tests used:
[1] = AUC (0 to 24 hrs) in Wistar rat at 50 mg/kg, po; format: ADME, organism-based; parameters: time < 24 hr, dose 50 mg/kg, route oral; conditions: plasma
[2] = Half life in CD-1 mouse at 5 mg/kg, iv; format: ADME, organism-based; parameters: dose 5 mg/kg, route intravenous; conditions: in vivo
Method in brief: (§1)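 Mice dosed with 25 mg/kg p.o. as a 2.5 mg/ml suspension in 0.5% CMC, or with 5 mg/kg i.v. at 1 mg/ml in 10% NMP, 30% PEG 400 and 60% of 10% vitamin E-TPGS. Blood sampled at several time points. Plasma extracted with acidified acetonitrile (8:1) and quantified by LC-MS, LLOQ 12 ng/ml.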

Plasmodium falciparum [3] = assay: Antimalarial activity against pyrimethamine-resistant Plasmodium falciparum clinical isolate harboring S108N, N51I mutation in DHFR assessed as decrease in parasitaemia; format: functional, organism-based
Method in brief: (§2)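 P. falciparum grown in RPMI 1640 with 10% (v/v) human serum, 25 mM bicarbonate, 2 mM glutamine, 25 mM HEPES, 5 nM para-aminobenzoic acid and 23 nM folic acid. Parasites exposed to a concentration series. Read-out is [3H]hypoxanthine incorporation into nucleic acid. IC50 taken from non-linear regression of the dose–response curve.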

Mus musculus [4] = assay: Toxicity in NMRI mice (Mus musculus) infected with Plasmodium berghei ANKA at 15 mg/kg, perorally administered as single dose measured up to 30 days postinfection; format: organism-based; parameters: dose 15 mg/kg, route oral; conditions: in vivo, po, 720 h
Plasmodium berghei [5] = assay: Antimalarial activity against Plasmodium berghei ANKA infected in NMRI mice (Mus musculus) assessed as survival rate at 30 mg/kg, perorally administered as single dose; format: functional; conditions: route oral
Method in brief: (§3)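 Infection: 5 female NMRI mice (20–22 g) per group, inoculated intravenously with 0.2 ml of donor blood at 1 × 10^8 parasitized erythrocytes/ml. Oral administration in 0.5% carboxymethyl cellulose. Survival time recorded up to 30 days after infection and averaged per group.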

Rattus norvegicus [6] = assay: Toxicity in Wistar rat assessed as occurrence of massive bone marrow atrophy at => 50 mg/kg, po after 2 weeks; format: organism-based; parameters: dose 50 mg/kg, route oral; conditions: in vivo, 336 h
Method in brief: (§4)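 Male Wistar rats, about 10 weeks old (254–292 g), 5 per group, gavaged daily with 50, 150 or 500 mg/kg/day. Vehicle was 10% of 1% aqueous Solutol HS15 plus 90% of 0.5% aqueous methylcellulose; exploratory 2-week design. Clinical observations, body weight, food intake, hematology, clinical chemistry and gross pathology recorded. Histopathology covered gross lesions and selected organs in the control and low-dose groups.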

[7] = AUC in Wistar rat at 25 mg/kg, po; format: ADME, organism-based; parameters: dose 25 mg/kg, route oral; conditions: plasma
Method in brief: (§5)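 Rats dosed with 25 mg/kg p.o. as a 2.5 mg/ml suspension in 0.5% CMC, or with 5 mg/kg i.v. at 1 mg/ml in 10% NMP, 30% PEG 400 and 60% of 10% vitamin E-TPGS. Plasma sampled over time, extracted with acidified acetonitrile (8:1) and quantified by LC-MS, LLOQ 12 ng/ml.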

[8] = Binding affinity to wild type Plasmodium falciparum DHFR by competitive binding assay
Plasmodium berghei [9] = assay: Antimalarial activity against Plasmodium berghei ANKA infected in NMRI mice (Mus musculus) assessed as cure rate at 100 mg/kg, perorally administered as single dose measured on […]; format: functional; conditions: route oral
Method in brief: (§6)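 Female NMRI mice (20–22 g), 5 per group, infected intravenously with 0.2 ml of 1 × 10^8 parasitized erythrocytes/ml from a fresh donor mouse. Compound suspended in 0.5% carboxymethyl cellulose and given orally. Survival followed to day 30 post-infection; an animal was scored cured if it survived to day 30 without parasites.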

Plasmodium berghei [10] = assay: Antimalarial activity against Plasmodium berghei ANKA infected in perorally dosed NMRI mice (Mus musculus) assessed as reduction in parasitemia administered as single dose measured on day 3 postinfection; format: functional; conditions: po, 72 h
Dihydrofolate reductase = target: T1, Dihydrofolate reductase (Homo sapiens, UniProt P00374); assay: Binding affinity to human recombinant DHFR expressed in Escherichia coli BL21(DE3) by competitive binding assay
T1 sequence (P00374 whole entry): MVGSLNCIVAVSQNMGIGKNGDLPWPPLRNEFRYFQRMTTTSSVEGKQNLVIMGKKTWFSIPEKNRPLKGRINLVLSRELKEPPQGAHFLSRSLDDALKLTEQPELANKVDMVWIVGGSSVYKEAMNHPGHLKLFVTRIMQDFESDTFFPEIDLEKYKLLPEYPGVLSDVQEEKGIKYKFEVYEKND

[11] = Half life in Wistar rat at 25 mg/kg, po; format: ADME, organism-based; parameters: dose 25 mg/kg, route oral; conditions: in vivo; method in brief: as §5
Plasmodium berghei [12] = assay: Antimalarial activity against Plasmodium berghei ANKA infected in NMRI mice (Mus musculus) assessed as reduction in parasitemia at 3 times 30 mg/kg, perorally measured on day 3 postinfection; format: functional; parameters: scale not given: the % may be the effect or the level left; conditions: route oral
Method in brief: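 P. berghei ANKA given intravenously to groups of 5 female NMRI mice (20–22 g): 0.2 ml of 1 × 10^8 parasitized erythrocytes/ml from a donor mouse. Oral dosing in 0.5% carboxymethyl cellulose. Parasitemia counted by microscopy. Activity is the control-minus-treated parasitemia difference, expressed as percent of untreated controls.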

Mus musculus [13] = assay: Toxicity in NMRI mice (Mus musculus) infected with Plasmodium berghei ANKA at 3 times 60 mg/kg, perorally measured up to 30 days postinfection; format: organism-based; parameters: dose 60 mg/kg, route oral; conditions: in vivo, po, 720 h
Plasmodium falciparum [14] = assay: Antimalarial activity against pyrimethamine-resistant Plasmodium falciparum clinical isolate harboring S108N, C59R mutation in DHFR assessed as decrease in parasitaemia; format: functional, organism-based; method in brief: as §2
Plasmodium berghei [15] = assay: Antimalarial activity against Plasmodium berghei ANKA infected in NMRI mice (Mus musculus) assessed as mean survival time at 3 times 60 mg/kg, perorally; format: functional, organism-based; parameters: dose 60 mg/kg
[16] = Binding affinity to recombinant Plasmodium falciparum V1/S DHFR S108N, N51I, C59R, I164L mutant by competitive binding assay; parameters: species or system V1S
Plasmodium berghei [17] = assay: Antimalarial activity against Plasmodium berghei ANKA infected in NMRI mice (Mus musculus) assessed as mean survival time at 3 times 100 mg/kg, perorally; format: functional, organism-based; parameters: dose 100 mg/kg
Plasmodium berghei [18] = assay: Antimalarial activity against Plasmodium berghei ANKA infected in NMRI mice (Mus musculus) assessed as cure rate at 10 mg/kg, perorally administered as single dose […]; format: functional; conditions: route oral; method in brief: as §6
Rattus norvegicus [19] = assay: Toxicity in Wistar rat assessed as occurrence of bone marrow degeneration at => 50 mg/kg, po after 2 weeks; format: organism-based; parameters: dose 50 mg/kg, route oral; conditions: in vivo, 336 h; method in brief: as §4
Plasmodium falciparum [20] = assay: Antimalarial activity against pyrimethamine-resistant Plasmodium falciparum clinical isolate harboring S108N, N51I, C59R mutation in DHFR assessed as decrease in parasitaemia; format: functional, organism-based; method in brief: as §2
Plasmodium berghei [21] = assay: Antimalarial activity against Plasmodium berghei ANKA infected in NMRI mice (Mus musculus) assessed as cure rate at 15 mg/kg, perorally administered as single dose measured on day 3 postinfection; format: functional; conditions: route oral; method in brief: as §6
Plasmodium falciparum [22] = assay: Antimalarial activity against pyrimethamine-resistant Plasmodium falciparum V1/S harboring S108N, N51I, C59R, I164L mutation in DHFR assessed as decrease in parasitaemia; format: functional, organism-based; conditions: V1S
Plasmodium berghei [23] = assay: Antimalarial activity against Plasmodium berghei ANKA infected in NMRI mice (Mus musculus) assessed as survival rate at 100 mg/kg, perorally administered as single dose; format: functional; conditions: route oral; method in brief: as §3
[24] = Clearance in CD-1 mouse at 5 mg/kg, iv; format: ADME, organism-based; parameters: dose 5 mg/kg, route intravenous; conditions: in vivo; method in brief: as §1
Plasmodium berghei [25] = assay: Antimalarial activity against Plasmodium berghei ANKA infected in NMRI mice (Mus musculus) assessed as cure rate at 3 times 100 mg/kg, perorally measured on […]; format: functional; conditions: route oral; method in brief: as §6

## COc1ccc(OC)c(CNc2ccc3nc(N)nc(N)c3c2Cl)c1
[1]
  AUC(0-t) at 24 h: 27600 ng·h/mL
[2]
  half-life: 0.8 h
Plasmodium falciparum [3]
  IC50: 4.48 nM
Mus musculus [4]
  Activity: 0%
Plasmodium berghei [5]
  Survival: 8.1 days
Rattus norvegicus [6]
  Activity: Toxic
[7]
  AUC: 67.3 µM·h
[8]
  Ki: 0.39 nM
Plasmodium berghei [9]
  Activity: 50%
Plasmodium berghei [10]
  ED50: 7.2 mg/kg
  ED90: 12.4 mg/kg
Dihydrofolate reductase
  Ki: 10.2 nM
[11]
  half-life: 9.3 h
Plasmodium berghei [12]
  Activity: >99.99%
Mus musculus [13]
  Activity: 40%
Plasmodium falciparum [14]
  IC50: 4.48 nM
Plasmodium berghei [15]
  Activity: inactive
[16]
  Ki: 0.58 nM
Plasmodium berghei [17]
  Activity: inactive
Plasmodium berghei [18]
  Activity: 0%
Rattus norvegicus [19]
  Activity: Toxic
Plasmodium falciparum [20]
  IC50: 11.7 nM
Plasmodium berghei [21]
  Activity: 0%
Plasmodium falciparum [22]
  IC50: 7.61 nM
Plasmodium berghei [23]
  Survival: 23.4 days
[24]
  clearance: 51.1 mL/min/kg
Plasmodium berghei [25]
  Activity: 20%
